Measurements as given in ChEMBL document CHEMBL3813688, “Synthesis, antitumor activity and mechanism of action of novel 1,3-thiazole derivatives containing hydrazide-hydrazone and carboxamide moiety” (Bioorg Med Chem Lett, 2016).
Converted amounts (≈) assume the structure as drawn.

Assays:
[1] = Cytotoxicity against human BCG823 cells assessed as cell growth inhibition after 72 hrs by MTT assay; format: functional, cell-based; conditions: BCG823, 72 h
Method in brief: (§1)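 MTT growth assay in human cancer lines (MCF-7, HepG2, BGC-823, HeLa, A549), 72 h after treatment; 5-fluorouracil as reference. IC50 (μg/mL) taken as concentration giving 50% growth inhibition versus untreated control.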

MCF7 [2] = assay: Cytotoxicity against human MCF7 cells assessed as cell growth inhibition after 72 hrs by MTT assay; format: functional, cell-based; conditions: MCF7, 72 h; method in brief: as §1
A549 [3] = assay: Cytotoxicity against human A549 cells assessed as cell growth inhibition after 72 hrs by MTT assay; format: functional, cell-based; conditions: A549, 72 h; method in brief: as §1
HeLa [4] = assay: Cytotoxicity against human HeLa cells assessed as cell growth inhibition after 72 hrs by MTT assay; format: functional, cell-based; method in brief: as §1
HepG2 [5] = assay: Cytotoxicity against human HepG2 cells assessed as cell growth inhibition after 72 hrs by MTT assay; format: functional, cell-based; conditions: HepG2, 72 h; method in brief: as §1
HeLa [6] = assay: Cytotoxicity against human HeLa cells assessed as cell growth inhibition at 20 ug/ml after 72 hrs by MTT assay; format: functional; conditions: read-out: GI
A549 [7] = assay: Cytotoxicity against human A549 cells assessed as cell growth inhibition at 20 ug/ml after 72 hrs by MTT assay; format: functional; conditions: A549, 72 h, read-out: GI
[8] = test system: MCF-7, HepG2, BGC-823, HeLa, A549 cancer cell lines (Homo sapiens); assay: Cytotoxicity against human MCF-7, HepG2, BGC-823, HeLa and A549 cells assessed as cell growth inhibition at 20 ug/ml after 72 hrs by MTT assay; conditions: read-out: GI
MCF7 [9] = assay: Cytotoxicity against human MCF7 cells assessed as cell growth inhibition at 20 ug/ml after 72 hrs by MTT assay; format: functional; conditions: MCF7, 72 h, read-out: GI
HepG2 [10] = assay: Cytotoxicity against human HepG2 cells assessed as cell growth inhibition at 20 ug/ml after 72 hrs by MTT assay; format: functional; conditions: HepG2, 72 h, read-out: GI
[11] = Cytotoxicity against human BCG823 cells assessed as cell growth inhibition at 20 ug/ml after 72 hrs by MTT assay; format: functional; conditions: BCG823, 72 h, read-out: GI

Structure (SMILES)	IC50 [1] [mg/L]	IC50 (MCF7 [2]) [mg/L]	IC50 (A549 [3]) [mg/L]	IC50 (HeLa [4]) [mg/L]	IC50 (HepG2 [5]) [mg/L]	inhibition of growth at 20 µg/mL (HeLa [6]) [%]	inhibition of growth at 20 µg/mL (A549 [7]) [%]	inhibition at 72 h, 20 ug/ml [8] [%]	inhibition of growth at 20 µg/mL (MCF7 [9]) [%]	inhibition of growth at 20 µg/mL (HepG2 [10]) [%]	inhibition of growth at 20 µg/mL [11] [%]
Cc1nc(N(C)C(=O)NC(=O)c2ccc(Cl)cc2Cl)sc1C(=O)N/N=C/c1ccc(C(F)(F)F)cc1	38 (≈ 68 µM)	24.5 (≈ 43.9 µM)	30.2 (≈ 54.1 µM)	20.3 (≈ 36.4 µM)	> 100						
CN(C(=O)NC(=O)c1cccc(C(F)(F)F)c1)c1nc(C(F)(F)F)c(C(=O)N/N=C/c2cc(C(F)(F)F)cc(C(F)(F)F)c2)s1	5.23 (≈ 7.7 µM)	6.08 (≈ 8.95 µM)	8.2 (≈ 12.1 µM)	5.34 (≈ 7.86 µM)	5.38 (≈ 7.92 µM)						
CN(C(=O)NC(=O)c1c(Cl)cccc1Cl)c1nc(C(F)(F)F)c(C(=O)N/N=C/c2ccccc2C(F)(F)F)s1	4.12 (≈ 6.73 µM)	6.24 (≈ 10.2 µM)	12 (≈ 19.6 µM)	5.23 (≈ 8.54 µM)	8.95 (≈ 14.6 µM)						
Cc1nc(N(C)C(=O)NC(=O)c2c(F)cccc2F)sc1C(=O)N/N=C/c1cc(C(F)(F)F)cc(C(F)(F)F)c1	14.1 (≈ 23.7 µM)	11.6 (≈ 19.6 µM)	13 (≈ 21.9 µM)	12.2 (≈ 20.6 µM)	11.4 (≈ 19.1 µM)						
Cc1nc(N(C)C(=O)NC(=O)c2c(F)cccc2F)sc1C(=O)N/N=C/c1ccc(F)cc1					> 100						
Cc1nc(N(C)C(=O)NC(=O)c2c(F)cccc2F)sc1C(=O)N/N=C/c1cccc(C(F)(F)F)c1	32.6 (≈ 62.1 µM)	28.1 (≈ 53.6 µM)	30.3 (≈ 57.7 µM)	26.8 (≈ 51 µM)	31.6 (≈ 60.1 µM)						
CN(C(=O)NC(=O)c1ccc(C(F)(F)F)cc1)c1nc(C(F)(F)F)c(C(=O)N/N=C/c2ccc(C(F)(F)F)cc2)s1	> 100	> 100	> 100	> 100	> 100						
CN(C(=O)NC(=O)c1ccccc1F)c1nc(C(F)(F)F)c(C(=O)N/N=C/c2cc(C(F)(F)F)cc(C(F)(F)F)c2)s1	4.23 (≈ 6.72 µM)	6.16 (≈ 9.79 µM)	5.43 (≈ 8.63 µM)	4.98 (≈ 7.91 µM)	4.47 (≈ 7.1 µM)						
CN(C(=O)NC(=O)c1ccccc1F)c1nc(C(F)(F)F)c(C(=O)N/N=C/c2ccccc2C(F)(F)F)s1	4.67 (≈ 8.32 µM)	12.2 (≈ 21.8 µM)	6.32 (≈ 11.3 µM)	10.1 (≈ 18 µM)	5.39 (≈ 9.6 µM)						
CN(C(=O)NC(=O)c1ccccc1F)c1nc(C(F)(F)F)c(C(=O)N/N=C/c2ccc(C(F)(F)F)cc2)s1	3.87 (≈ 6.89 µM)	4.98 (≈ 8.87 µM)	5.68 (≈ 10.1 µM)	3.97 (≈ 7.07 µM)	4.56 (≈ 8.12 µM)						
CN(C(=O)NC(=O)c1ccc(Cl)cc1Cl)c1nc(C(F)(F)F)c(C(=O)N/N=C/c2cccc(C(F)(F)F)c2)s1	6.11 (≈ 9.98 µM)	10.7 (≈ 17.5 µM)	10.5 (≈ 17.2 µM)	9.6 (≈ 15.7 µM)	11.2 (≈ 18.3 µM)						
CCOC(=O)c1sc(NC)nc1C						< 10	< 10	< 10	< 10	< 10	< 10
CN(C(=O)NC(=O)c1ccc(F)c(F)c1)c1nc(C(F)(F)F)c(C(=O)N/N=C/c2ccccc2C(F)(F)F)s1	3.66 (≈ 6.32 µM)	8.21 (≈ 14.2 µM)	6.96 (≈ 12 µM)	9.24 (≈ 15.9 µM)	10.4 (≈ 17.9 µM)						
Cc1nc(N(C)C(=O)NC(=O)c2c(F)cccc2F)sc1C(=O)N/N=C/c1ccc(C(F)(F)F)cc1	65.5 (≈ 125 µM)	30.6 (≈ 58.2 µM)	60.4 (≈ 115 µM)	40.5 (≈ 77.2 µM)	> 100						
CN(C(=O)NC(=O)c1cccc(C(F)(F)F)c1)c1nc(C(F)(F)F)c(C(=O)N/N=C/c2ccccc2C(F)(F)F)s1	7.29 (≈ 11.9 µM)	7.69 (≈ 12.6 µM)	12.1 (≈ 19.8 µM)	7.37 (≈ 12.1 µM)	10.4 (≈ 17 µM)						
CN(C(=O)NC(=O)c1ccc(C(F)(F)F)cc1)c1nc(C(F)(F)F)c(C(=O)N/N=C/c2cc(C(F)(F)F)cc(C(F)(F)F)c2)s1	1.77 (≈ 2.61 µM)	7.37 (≈ 10.8 µM)	5.9 (≈ 8.68 µM)	5.78 (≈ 8.51 µM)	8.35 (≈ 12.3 µM)						
CN(C(=O)NC(=O)c1ccc([N+](=O)[O-])cc1)c1nc(C(F)(F)F)c(C(=O)N/N=C/c2ccc([N+](=O)[O-])cc2)s1	7.45 (≈ 13.2 µM)	9.24 (≈ 16.3 µM)	8.98 (≈ 15.9 µM)	8.42 (≈ 14.9 µM)	12.3 (≈ 21.8 µM)						
Cc1nc(N(C)C(=O)NC(=O)c2c(F)cccc2F)sc1C(=O)N/N=C/c1ccccc1Cl					> 100						
CN(C(=O)NC(=O)c1ccccc1F)c1nc(C(F)(F)F)c(C(=O)N/N=C/c2cccc(C(F)(F)F)c2)s1	16.3 (≈ 29.1 µM)	20.5 (≈ 36.6 µM)	19.4 (≈ 34.6 µM)	19.1 (≈ 34.1 µM)	20.3 (≈ 36.2 µM)						
CN(C(=O)NC(=O)c1ccc(Cl)cc1Cl)c1nc(C(F)(F)F)c(C(=O)N/N=C/c2cc(C(F)(F)F)cc(C(F)(F)F)c2)s1	> 100	> 100	> 100	> 100	> 100						
